DDE Tn6 FP inh: inhibitors of Tn6 peptide binding to human fibrin DD(E); inhibition, % at 8.3 µM; P02675; Fibrin DD(E) TRITC-Tn6 fluorescence polarization displacement; hit rate 0.21% among 370,000;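 active = inhibition above a per-campaign cutoff: mean of compounds within control limits plus 3 SD, cut at about 15% in these data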;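 note: 0% = median of all compound wells on the plate and 100% = blocking peptide control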
Target sequence (P02675 whole entry, looked up): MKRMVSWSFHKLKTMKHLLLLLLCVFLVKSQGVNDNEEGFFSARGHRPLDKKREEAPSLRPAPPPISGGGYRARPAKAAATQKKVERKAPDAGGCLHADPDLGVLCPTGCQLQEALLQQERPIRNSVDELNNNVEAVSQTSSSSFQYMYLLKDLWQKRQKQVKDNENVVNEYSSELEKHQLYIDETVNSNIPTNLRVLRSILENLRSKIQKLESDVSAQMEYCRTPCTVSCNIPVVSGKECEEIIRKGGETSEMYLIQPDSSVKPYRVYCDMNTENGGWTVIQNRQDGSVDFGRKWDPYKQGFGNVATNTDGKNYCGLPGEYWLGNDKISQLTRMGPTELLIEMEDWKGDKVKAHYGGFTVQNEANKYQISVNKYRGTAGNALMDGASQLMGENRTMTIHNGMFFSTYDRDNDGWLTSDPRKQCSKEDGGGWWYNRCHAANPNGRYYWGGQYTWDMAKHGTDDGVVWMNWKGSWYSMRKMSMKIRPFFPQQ
CRFR2-BP antag: blocks CRF-induced signaling of the CRF-BP/CRF-R2 complex | hit rate 0.59% among 350,000 | AID 588475 | HEK293 CRF-R2/CRF-BP, CRF-induced calcium fluorescence | inhibition, % at 11.8 µM;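 active = inhibition of the ligand-induced calcium signal above about 50% at the single tested concentration, limit read from the data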
Cardiac RTF inh: cardiac RTF calcium desensitization; IANBD-labeled cardiac RTF, Ca2+ fluorescence; inhibition, % at 7.15 µM; hit rate 0.12% among 340,000; AID 493244;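 active = inhibition above the mean inhibition of all tested compounds plus 3 SD, cut at about 17% in these data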;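 note: assay run at fixed EC70 calcium of 1.6 mM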
CRFR2-BP ag: CRF-BP/CRF-R2 complex agonism; HEK293 CRF-R2/CRF-BP, calcium dye fluorescence (FLIPR); percent of saturating CRF peptide response; activation, % at 13.2 µM; hit rate 0.46% among 350,000; AID 588473;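 active = activation of at least 50%, plus an integration ratio under a set limit after plate pattern correction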;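 note: plate controls were neutral control wells without compound for no effect and CRF at EC100 for full effect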
Tn7 DDE FP: disrupts Tn7 cyclic peptide binding to fibrin D-Dimer-E complex; FP displacement of FITC-Tn7 peptide from fibrin DD(E); 0% = median of compound wells per plate; inhibition, % at 8.3 µM; hit rate 0.13% among 370,000; AID 720508;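 active = inhibition above the mean of compounds falling within the control limits plus 3 SD of them, cut at about 14% in these data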;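 note: 0% = plate median of compound wells and 100% = 10 µM Aha-Tn7 peptide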
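Assay system: Human fibrin DD(E) protein | Medium: Tris buffer with calcium and detergent, pH 7.8 | Reagent: 0.1 µM fluorescent Tn7 | Compound dosing: Single point at 8.3 µM | Times: 10 min preincubation, 3 h with tracer, room temperature | Detection: Fluorescence polarization of the labelled Tn7 tracer | Controls: Aha-Tn7 high control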
RTF Ca sens act: increases calcium sensitivity of human cardiac regulated thin filaments; P19429+P45379; IANBD-labeled TnC RTF fluorescence at EC20 calcium; 0% EC20 calcium, 100% full calcium; activation, % at 7.2 µM; hit rate 0.24% among 340,000; AID 493008;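 active = activation above the mean over all tested compounds plus 3 SD, cut at about 30% in these data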;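 note: rise in fluorescence read as greater calcium sensitivity of cardiac thin filaments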
RTF Ca inh conf: cardiac RTF calcium sensitivity inhibition, confirmation; shares compounds with Cardiac RTF inh; reconstituted cardiac thin filaments, calcium sensitivity fluorescence; inhibition, % at 7.15 µM; hit rate 8% among 360; in the data active = inhibition above about 18%
The depositor's hits bear a star; nt = no result shown; ! = not confirmed by another sample. In the library only some 1.4% were active in any assay of this set; here they are far more common.

SMILES	DDE Tn6 FP inh	CRFR2-BP antag	Cardiac RTF inh	CRFR2-BP ag	Tn7 DDE FP	RTF Ca sens act	RTF Ca inh conf
O=C(Cn1nnc2ccccc2c1=O)Nc1ccc(S(=O)(=O)N2CCOCC2)cc1	-5.0	6.2	17.2*	0.6	-6.4	1.2	-1.4
COc1cccc(-n2c(SCc3cc(=O)oc4cc(O)c(O)cc34)nc3ccccc3c2=O)c1	-6.9	-19.8	17.0*	-0.2	0.3	-19.8	-2.4
Cc1ccc2nc(SCC(=O)N3CCN(c4ccccc4)CC3)[nH]c2c1	0.5	0.5	-16.3	-0.5	6.0	1.7	nt
COc1ccccc1S(=O)(=O)N(C)C[C@H]1Oc2ncc(Br)cc2C(=O)N([C@H](C)CO)C[C@H]1C	-0.3	3.3	nt	-1.1	-6.2	nt	nt
C=CCn1c(SCc2c(Cl)cccc2Cl)nnc1-c1cccc(C)c1	6.7	nt	nt	nt	2.2	nt	nt
COc1ccccc1N1CCN(C(c2ccccc2Cl)c2nnnn2C(C)(C)C)CC1 (stereo not given)	nt	5.2	-3.8	1.0	nt	-1.5	nt
O=C(CSc1nnnn1-c1ccc2c(c1)OCO2)NCc1ccccc1	-1.3	2.4	-3.2	0.4	-3.7	2.1	nt
O=C(Nc1ccc(O)cc1)c1ccc(NC(=O)c2cccs2)cc1	-11.1	11.4	1.0	1.4	-7.7	-5.5	nt
Cc1ccc(NS(=O)(=O)c2ccc(/C=C/C(=O)O)cc2)cc1Cl	0.4	-8.0	20.9*	-1.2	-5.4	-0.9	-6.8
CCN(CC)CCOc1nc(C)nc2c1oc1ccccc12	5.2	17.5	-5.8	-1.1	-1.2	4.8	nt
NNC(=O)c1ccc(COc2ccc3c(c2)CCC3)cc1	5.3	-16.9	17.4*	-3.1	-6.3	2.2	0.1
COC(=O)C1CN(C2CC2)CCS(=O)(=O)N1Cc1cn(Cc2ccc(C)cc2)nn1 (stereo not given)	2.9	nt	nt	nt	-4.4	nt	nt
CCn1c2ccccc2c2cc(NC(=O)COC(=O)c3cc(F)cc(F)c3)ccc21	-2.6	nt	nt	nt	9.5	nt	nt
Fc1ccc([C@@H]2CCNC[C@H]2COc2ccc3c(c2)OCO3)cc1	-5.1	-3.5	19.7*!	-0.6	0.0	-1.4	-2.4
CC(C)Cn1c(/C=C/c2ccco2)nc2ccccc21	-1.0	7.3	17.6*	19.9	4.5	8.1	-5.1
COc1ccc(C(=O)c2ccccc2O)c(O)c1	2.6	32.7	17.4*	-0.6	-4.0	-5.5	-3.2
O=C(Nc1nccs1)c1ccc(-c2ccc(F)cc2)o1	-2.5	0.8	17.1*	-1.1	-1.8	-3.5	-5.5
Cc1nn(CCC(=O)NNC(=O)Nc2ccc(F)cc2)c(C)c1[N+](=O)[O-]	1.7	nt	nt	nt	3.2	nt	nt
COC(=O)[C@]12C[C@H](CC(=O)NCc3ccccc3)C(=O)N(CCc3ccc(OC)c(OC)c3)C1=C[C@H](C1CCCC1)O[C@@H]2C	12.4	nt	nt	nt	-0.3	nt	nt
O=C(OCC1CC(c2ccccc2)=NO1)c1ccc(Br)cc1 (stereo not given)	3.7	24.3	17.9*	-2.3	-0.5	1.6	-1.4
COc1ccc(CN2C(=O)NC(C)(c3ccc(C)cc3)C2=O)cc1F (stereo not given)	2.6	1.5	1.9	-0.8	0.8	0.9	nt
Cc1cccc(NC(=O)c2cnn(C)c2)c1C	4.6	4.8	17.3*	0.3	2.2	4.8	-1.7
CCCCCCCCNc1ccccc1S(=O)(=O)NCc1ccccc1	5.8	-17.2	0.0	1.5	6.9	-2.7	nt
CCN(CC)C(=O)[C@H]1C[C@H](CC(=O)NCc2ccc(OC)c(OC)c2)C(=O)N2CCc3c([nH]c4cc(CCC(=O)N(C)C)ccc34)[C@]12C	11.6	-11.8	-6.6	0.5	1.1	-5.4	nt
COc1ccc(CNC(=O)CN2CCN(S(=O)(=O)c3c(C)c(C)cc(C)c3C)CC2)cc1OC	5.8	10.7	-1.9	-0.6	5.5	-0.8	nt
SMILES	DDE Tn6 FP inh	CRFR2-BP antag	Cardiac RTF inh	CRFR2-BP ag	Tn7 DDE FP	RTF Ca sens act	RTF Ca inh conf
CC(=O)c1cc(-c2ccc(-c3ccccc3)c(F)c2)c(=O)n2c1CCC2	3.8	nt	nt	nt	5.4	nt	nt
NC(=O)c1ccccc1-c1noc(-c2ccccc2F)n1	1.8	nt	nt	nt	-2.0	nt	nt
COCCn1c(SCC(=O)Nc2ccc(NC(C)=O)cc2)nc2c([nH]c3ccccc32)c1=O	2.5	2.5	19.0*	-0.5	-6.1	0.1	-5.2
CCC(=O)N/N=C/c1ccc(-c2ccc([N+](=O)[O-])cc2)o1	0.0	1.4	7.1	3.3	-3.5	0.3	nt
CCN(CC)S(=O)(=O)c1ccc(N/N=C/c2ccccc2OCC(=O)O)c([N+](=O)[O-])c1	9.2	9.5	18.8*	0.1	-8.2	-0.7	-0.5
NC1=NC2(CS1)CSC(N)=N2	-1.4	nt	nt	nt	1.3	nt	nt
CC1CC(C)CN(C(=O)C(NS(=O)(=O)c2ccc3c(c2)oc(=O)n3C)C(C)C)C1 (stereo not given)	0.1	3.5	-3.0	-1.0	-4.4	-2.0	nt
Cc1c(C(=O)O)sc(S(=O)(=O)N2CCN(C(=O)Cc3ccccc3)CC2)c1C(=O)O	6.8	11.2	-4.1	-2.5	-4.7	1.2	nt
O=C(c1ccc(Cl)cc1)c1cnc2ccccn12	3.4	-4.9	17.9*	-2.5	-11.1	2.7	-1.3
COc1ccc(CCC[C@@H](CCC(=O)N(c2ccccc2)c2ccccc2)CCc2ccccc2)cc1	2.6	nt	nt	nt	9.6	nt	nt
O=C1C[C@@H](c2ccc(O)cc2)Oc2cc(O)cc(O)c21	-2.5	0.9	-6.0	1.2	2.1	1.4	nt
Cc1ccc(-n2c(SCC(=O)Nc3ccc4c(c3)OCCO4)nnc2-c2cnccn2)cc1	1.1	nt	nt	nt	-2.6	nt	nt
O=C(Nc1ccc(N2CCOCC2)c(S(=O)(=O)Nc2ccccc2Cl)c1)c1ccc(F)cc1	5.5	-12.3	23.9*	18.7	4.8	-9.2	1.1
CCC[N+](CC#CCO)(CC#Cc1ccccc1)CCC	6.9	8.2	-10.7	0.7	4.4	6.0	nt
Nc1nc(-c2ccccc2)c(N=Nc2ccccc2Cl)s1	-2.2	16.6	21.6*	-0.8	-11.6	5.9	0.4
Oc1[nH]c2ccccc2c1N=Nc1ccccn1	-1.6	-0.1	-1.8	-0.9	-2.9	-1.7	nt
COCCN1CCN(Cc2nc(C3(c4ccc(C)cc4)CCCC3)no2)CC1	7.7	-24.9	19.4*	0.3	1.5	-0.5	-1.5
O=C(NCCc1c[nH]c2ccccc12)C(=O)NCC1OCCN1S(=O)(=O)c1ccccc1 (stereo not given)	-4.1	2.0	18.5*	-1.2	-3.0	-1.2	-4.5
Cc1nn(CC(=O)NCCCN2CCCC2)c(=O)c2nn(-c3ccccc3)c(C)c12	-1.6	-13.5	19.3*	2.5	-3.7	0.5	-0.7

From PubChem
